Results on one compound are retold here after ChEMBL document CHEMBL6134793, “Synthesis and structure-activity study of the antimicrobial lipopeptide brevibacillin” (RSC Med Chem, 2024).

The subject of one data set is Bacillus subtilis. The data set can be described thus: Antimicrobial activity against Bacillus subtilis ATCC 23957 assessed as growth inhibition by microdilution assay. It counts as functional. An outline of the steps: (§1)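 Twofold serial microdilution of peptide (stocks 2 mg mL−1, diluted to 512 μg mL−1 in water with 10% DMSO) in strain medium, about 1 × 10^4 cfu per well. Media: TSB 20 h 37 °C (S. aureus, L. monocytogenes, B. subtilis, E. faecalis); LB 20 h 37 °C (P. aeruginosa, S. enterica, E. coli); Brucella 48 h 37 °C (C. coli). A595 read; MIC = lowest concentration with no visible growth; triplicate.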
For orientation: Broth dilution looks for growth in wells or tubes with falling amounts of substance.

Data set [1] concerns Staphylococcus aureus. The data set can be described thus: Antimicrobial activity against Staphylococcus aureus ATCC 6538 assessed as growth inhibition by microdilution assay. The format is functional. An outline of the steps: as §1
For data set [2], the system named is Staphylococcus aureus. Nature of the data set: Antimicrobial activity against Staphylococcus aureus ATCC 6538 assessed as growth inhibition at 128 ug/ml by radial diffusion assay. It counts as functional, organism-based. As to conditions: dose 128.0 µg/ml. An outline of the steps:
(§2)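 Agar well diffusion. Overnight cultures inoculated at 1% into 0.75% soft agar (TSB for S. aureus, LB for P. aeruginosa). Each well received 80 μL of peptide at 128 μg mL−1 in water with 10% DMSO; 10% DMSO served as negative control. Inhibition zone diameter scored after strain-specific incubation.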

The test system of the next data set is Listeria monocytogenes. The data set can be described thus: Antimicrobial activity against Listeria monocytogenes ATCC 19111 assessed as growth inhibition by microdilution assay. It counts as functional. The method, boiled down:
as §1

In the next data set the test system is Campylobacter coli. The data set can be described thus: Antimicrobial activity against Campylobacter coli ATCC 33559 assessed as growth inhibition by microdilution assay. The format is functional. The method, boiled down:
as §1

In data set [3] the test system is Pseudomonas aeruginosa. Nature of the data set: Antimicrobial activity against Pseudomonas aeruginosa ATCC […] assessed as growth inhibition at 128 ug/ml by radial diffusion assay. As to conditions: dose 128.0 µg/ml. It counts as functional, organism-based. An outline of the steps:
as §2

The test system of a further data set is Escherichia coli. Nature of the data set: Antimicrobial activity against Escherichia coli ATCC 25922 assessed as growth inhibition by microdilution assay. It counts as functional. The method, boiled down: as §1
A short description of data set [4]: Cytotoxicity against human Caco-2 cells assessed as inhibition of cell viability incubated for 48 hrs by Cell Titer GLO assay. The format is toxicity, cell-based. The method, boiled down:
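Caco-2 cells in DMEM with 10% FCS, seeded 25 000 per well, adhered overnight, then given peptide at 2–256 μg mL−1 in complete medium for 48 h at 37 °C, 5% CO2. Controls: cisplatin 125 μM; 0.1% DMSO medium. Viability by ATP luminescence (CellTiter-Glo) versus untreated cells; IC50 from dose–response; mean ± SEM of at least three independent experiments.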
(In general: Cellular ATP, detected with luciferase, serves as a proxy for viable cell number.)

The test system of data set [5] is Pseudomonas aeruginosa. Nature of the data set: Antimicrobial activity against Pseudomonas aeruginosa ATCC […] assessed as growth inhibition by microdilution assay. The format is functional. The method, boiled down: as §1
Data set [6] is described as follows: Antimicrobial activity against Salmonella enterica serovar Newport ATCC 6962 assessed as growth inhibition by microdilution assay. It counts as functional, Salmonella enterica subsp. enterica serovar Newport. An outline of the steps:
as §1

For a further data set, the system named is Enterococcus faecalis. Nature of the data set: Antimicrobial activity against Enterococcus faecalis ATCC 29212 assessed as growth inhibition by microdilution assay. It counts as functional. The method, boiled down:
as §1

For a further data set, the system named is Clostridium perfringens. The data set can be described thus: Antimicrobial activity against Clostridium perfringens ATCC 3628 assessed as growth inhibition by microdilution assay. It counts as functional. The method, boiled down: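 Broth microdilution: twofold serial peptide dilutions in reinforced clostridial medium (RCM), seeded with about 1 × 10^4 cfu per well, incubated 20 h at 37 °C. Working solution 512 μg mL−1 made from a 2 mg mL−1 stock in water with 10% DMSO. Growth read as absorbance at 595 nm. MIC taken as the lowest concentration giving complete inhibition of visible growth; run in triplicate.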

Data set [7] is described as follows: Hemolytic activity in human erythrocytes at 128 to 256 ug/ml measured after 1 hr by absorbance based assay. The format is toxicity, cell-based. To be noted: erythrocyte, dose 128-256 µg/ml. The method, boiled down:
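Washed human donor erythrocytes at 1% hematocrit in PBS pH 7.4 exposed to twofold peptide dilutions (final 2–256 μg mL−1, up to 1% DMSO) for 1 h at 37 °C. After centrifugation, supernatant A405 read. % hemolysis relative to PBS (0%) and 1% Triton X-100 (100%). Triplicate; mean ± SEM.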

Calls of active or inactive are those of the source. The rule behind the calls is not given here.

As a reminder, the MIC is the lowest concentration found to suppress growth. Usually IC50 stands for the midpoint of a concentration-inhibition curve. For the compound `C/C=C(/NC(=O)[C@@H](O)[C@@H](C)CC)C(=O)N[C@@H](CC(C)C)C(=O)N[C@H](CCCN)C(=O)N[C@H](C(=O)N[C@H](C(=O)N[C@H](C(=O)N[C@H](CCCCN)C(=O)N[C@H](C(=O)N[C@H](C(=O)N[C@@H](CCCCN)C(=O)N[C@H](Cc1ccc(O)cc1)C(=O)N[C@@H](CC(C)C)C(=O)N[C@H](C(=O)O)C(C)C)C(C)C)C(C)C)C(C)C)[C@@H](C)CC)[C@@H](C)CC`, the MIC with Bacillus subtilis is more than 128 µg/mL; in the data set on Staphylococcus aureus [1], more than 128 µg/mL; in the data set with Listeria monocytogenes, 128 µg/mL; with Campylobacter coli, 32 µg/mL; in the data set on Escherichia coli, more than 128 µg/mL; in the data set on Pseudomonas aeruginosa [5] it was more than 128 µg/mL. In addition, the MIC (in data set [6]; in the data set on Enterococcus faecalis; with Clostridium perfringens) was more than 128 µg/mL in each case. In addition, the “growth inhibition (qualitative call)” value in the data set on Staphylococcus aureus [2] and with Pseudomonas aeruginosa [3] was “inactive” throughout. Further, the IC50 at 48 h in data set [4] was more than 256 µg/mL. The Activity entry in [7] is given as “Non-toxic”.
